# Bioassay records (PubChem)
# proCasp3 act: activators of human procaspase-3 D3A mutant, primary screen, biochemical, absorbance, PC-3 D3A mutant, single concentration | recombinant procaspase-3 D3A, Ac-DEVD-pNA absorbance 405 nm | 330,000 compounds, 0.11% hits | Caspase-3 (Homo sapiens), P42574 | activation, % at 8.5 µM;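 active = activation above the mean of all tested compounds plus 3 SD, cut at about 21% in these data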;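 note: 0% = DMSO alone and 100% = DMSO wells spiked with extra 5 µM PC-3 D3A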
#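 Technique: 405 nm absorbance of p-nitroaniline, reads at 0 and 120 min; Test system: Procaspase-3 D3A mutant; Incubation: 1 h enzyme-compound preincubation, then 2 h substrate reaction, 25 °C; Repeats: singlicate, each compound tested once; Benchmarks: low control DMSO wells, high control DMSO plus 5 µM PC-3 D3A.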
# GSTO1 inh: inhibitors of recombinant GSTO1, primary screen, counter-screen for RBBP9 inhibitor project, biochemical, fluorescence polarization | activity-based probe fluorescence polarization | 300,000 compounds, 1.1% hits | Glutathione S-transferase omega-1 (Homo sapiens), P78417 | AID 1974, 2009 | inhibition, % at 5.96 µM;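 active = inhibition above the campaign mean inhibition plus 3 SD, cut at about 35% in these data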;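 note: 0% = GSTO1-1 with DMSO and 100% = wells lacking GSTO1-1 enzyme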
# procasp7 counter: procaspase-7 activators, primary screen, counter-screen for procaspase-3 activator project, biochemical, absorbance, HTS, human; 330,000 compounds, 0.093% hits; Caspase-7 (Homo sapiens), P55210; activation, % at 8.5 µM; recombinant procaspase-7, Ac-DEVD-pNA absorbance 405 nm; D23A/D198A/D206A triple mutant, cannot self-cleave; scale: DMSO 0, 5 µM enzyme 100; AID 463210, 2010;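 active = percent activation above the screen-wide mean plus 3 SD, cut at about 25% in these data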
# Target sequence (P55210 whole entry D23A/D198A/D206A): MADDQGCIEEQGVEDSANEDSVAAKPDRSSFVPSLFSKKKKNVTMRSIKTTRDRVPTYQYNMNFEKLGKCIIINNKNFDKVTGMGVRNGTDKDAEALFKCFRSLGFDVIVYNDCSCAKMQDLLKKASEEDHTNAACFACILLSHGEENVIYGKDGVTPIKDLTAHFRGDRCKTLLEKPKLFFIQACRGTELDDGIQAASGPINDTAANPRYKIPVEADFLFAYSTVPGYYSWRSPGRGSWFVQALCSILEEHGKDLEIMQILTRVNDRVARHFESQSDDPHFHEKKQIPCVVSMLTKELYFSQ
#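 Assay system: Uncleavable procaspase-7 mutant enzyme / Input: 2 µM procaspase-7 mutant as dispensed / Dosing: single nominal 8.5 µM compound dose, 0.8% DMSO final / Timing: 1 h enzyme–compound preincubation and 2 h substrate reaction, both 25 °C / Detection: p-Nitroaniline absorbance at 405 nm, read at 0 and 120 min / Replication: singlicate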
# ZTA counter: blocks Epstein-Barr virus ZTA, an EBNA-1 counter-screen; P03206; ZTA-DNA binding, fluorescence polarization; inhibition, % at 11 µM; 320,000 compounds, 0.15% hits; AID 2234; in the data active = inhibition above about 33%
# EBNA-1 inh: EBNA-1 DNA-binding inhibitors, primary screen, biochemical, fluorescence polarization; AID 1950, 2009; 300,000 compounds, 0.34% hits; inhibition, % at 14.8 µM; in the data active = inhibition above about 28%
# Apaf1 inhib: inhibitors of human Apaf-1 apoptosome, primary screen, biochemical, DEVD-Rh110 fluorescence, uHTS. Apoptotic protease-activating factor 1 (Homo sapiens), O14727. reconstituted apoptosome caspase-3 activity. inhibition, % at 20 µM. 330,000 compounds, 0.71% hits; active = inhibition of at least 40% at 20 µM;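 note: plate controls were DMSO wells for no effect and DEVD-CHO caspase inhibitor wells for full effect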
#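 System – cell-free apoptosome with Apaf-1, procaspase-3 and caspase-9 · Buffer or medium – pH 7.5 Hepes buffer with CHAPS, BSA, DTT · Also added – cytochrome c with DEVD-Rh110 · Times – 30 min compound preincubation, 50 min activation, room temperature · Technique – Rh110 fluorescence intensity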
# Apaf-1 inh conf: Apaf-1 inhibitors, single-dose retest, confirmation, biochemical, fluorescence, DEVD-Rh110, 20 µM; reconstituted apoptosome, caspase-3 DEVD-Rh110 fluorescence; inhibition, % at 20 µM; shares compounds with Apaf1 inhib; 1,800 compounds, 25% hits;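 active = mean inhibition of at least 40% at 20 µM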;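 note: plate controls were DMSO wells for no effect and DEVD-CHO caspase inhibitor control wells for full effect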
# Rh110 quench: Rh110 fluorescence interference by putative Apaf-1 inhibitors, confirmation, artefact control for Apaf-1 inhibitor project, biochemical, 20 µM; activation (fluorescence interference), % at 20 µM; shares compounds with Apaf1 inhib; 1,800 tested, under 10 active; quenched caspase reaction;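 active = signal rise of 40% or more at 20 µM, treated as a fluorescence artifact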
# Apaf1 inh interf: fluorescence interference of Apaf-1 inhibitor hits, dose response, artefact control for Apaf-1 inhibitor project | shares compounds with Apaf1 inhib | fluorescence interference counterscreen, Apaf-1 assay format | IC50, µM | 460 tested, under 10 active | AID 588538, 2011; call rule not given here
# * hit, by the source's call; x = no result given. Most compounds without a hit are left out; they make up all but 1.8% or so of the library.
SMILES,proCasp3 act,GSTO1 inh,procasp7 counter,ZTA counter,EBNA-1 inh,Apaf1 inhib,Apaf-1 inh conf,Rh110 quench,others
O=C1C(=O)c2ccccc2C(O)=C1c1ccccc1F,-11.9,-5.1,0.8,-9.2,11.7,4.0,x,x,
O=C(Cn1ncc(Cl)c(Cl)c1=O)c1ccc(Cl)cc1,-2.3,18.0,3.0,8.7,-10.0,x,x,x,
CC(C)(C)c1ccc(OCCOc2ccc(C(C)(C)C)cc2NC=O)c(NC=O)c1,0.0,-7.8,-2.0,-16.1,3.3,41.3*,35.1,5.9,
CCC[C@@H](CN1CCC[C@H]1CN1C(N)=NC[C@@H]1Cc1ccccc1)N1C[C@@H](Cc2ccccc2)N(CCc2ccc(Cl)c(Cl)c2)C1=N,1.4,x,3.3,x,x,77.7*,29.6,-5.2,
Cc1ccccc1-c1nnc(SCC(=O)NC2CCCC2)n1C,-2.2,2.6,14.0,3.0,4.6,19.7,x,x,
CSc1ccccc1NC(=O)COc1ccc2c(c1)OCO2,2.1,x,11.3,x,x,45.3*,38.5,7.7,
CN1CCc2nc(SCC(=O)Nc3cccc(F)c3)c(C#N)c(-c3cccs3)c2C1,-0.4,19.9,-9.6,-11.3,2.7,67.4*,9.8,3.0,
COc1cccc2sc(N(CCN(C)C)C(=O)c3ccc4c(c3)CCCC4)nc12,-9.5,2.2,-2.3,-0.4,16.2,50.0*,18.5,9.3,
CCC(C)NC(=O)CSc1ccc(Cl)cc1 (configuration not stated),1.5,-1.4,-0.3,-17.7,-8.4,-3.2,x,x,
Cc1cccc(NC(=O)CNC(=O)CCc2nc3sc4c(c3c(=O)[nH]2)CCCC4)c1C,7.2,28.1,-3.7,4.4,1.6,8.1,x,x,
CC(C)COCC(CN(Cc1ccccc1)c1ccccc1)N1CCCC1 (configuration not stated),-1.8,4.7,11.6,-18.6,-2.8,48.6*,12.5,15.8,
COc1ccc(C2CC(c3cccs3)=NN2C(=O)c2ccccc2)cc1OC (configuration not stated),0.4,-6.0,-3.7,-5.5,7.4,8.3,x,x,
CC(=O)N/C(=C\c1ccccc1)C(=O)OCC(=O)Nc1cc(S(=O)(=O)N(C)C)ccc1Cl,x,x,x,x,x,-7.6,x,x,
COc1ccc(-c2cc(C(=O)Nc3c(C)nn(Cc4ccccc4)c3C)no2)cc1,0.3,3.1,-0.7,-11.0,14.3,-3.8,x,x,
COc1ccc(CNC(=O)C2CCN(c3nc(OC)nc(OC)n3)CC2)cc1,0.9,-3.3,11.6,5.2,5.0,-2.2,x,x,
c1ccc2c(c1)CCN(C1=Nc3cccc4cccc1c34)C2,x,x,x,x,x,42.9*,9.9,4.8,
CS(=O)(=O)c1nc(-c2ccc(Br)cc2)cc(-c2ccccc2)c1C#N,5.0,-7.5,-1.9,14.3,-12.9,47.4*,59.1*,3.5,Apaf1 inh interf=>100
